Results taken from ChEMBL document CHEMBL2380219, “Physalin A induces apoptotic cell death and protective autophagy in HT1080 human fibrosarcoma cells” (J Nat Prod, 2013).

Columns and labels:
[1] = tested on: PBMC; experiment: Cytotoxicity against human PBMC at 40 to 80 uM after 24 to 48 hrs by MTT assay; format: cell-based
In short: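 hPBMC from fresh blood of three healthy male volunteers, isolated on Ficoll-Hypaque (1.077 g/mL) at 900g for 30 min and washed, then seeded in complete RPMI-1640. Exposed to 10–80 μM for 24 and 48 h, with DMSO below 0.05%. MTT was read at 492 nm after formazan in DMSO. Inhibition % = (control−sample)/(control−blank)×100; mean ± SD, three independent experiments.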

[2] = tested on: HT-1080; experiment: Cytotoxicity against human HT1080 cells assessed as growth inhibition after 24 hrs by MTT assay; format: functional, cell-based; conditions: HT-1080, 24 h

SMILES | Activity [1] | IC50 [2]
O=c1[nH]cc(F)c(=O)[nH]1 [FLUOROURACIL] | Non-toxic | 70.8 µM
CC(=O)O[C@H]1C(=O)[C@@]2(C)[C@H]([C@H](OC(=O)c3ccccc3)[C@]3(O)C[C@H](OC(=O)[C@H](O)[C@@H](NC(=O)c4ccccc4)c4ccccc4)C(C)=C1C3(C)C)[C@]1(OC(C)=O)CO[C@@H]1C[C@@H]2O [PACLITAXEL] | Non-toxic | 6 µM
